The values that follow come from publication PMC3646584 (Journal of medicinal chemistry, 2013).

Where only a bound is given, the exact number is not on record here.

Series [1] can be described thus: Cytotoxicity for resting peripheral blood lymphocytes. Format: cell-based. The note with it: human. In short, it runs like this: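 Donor PBLs were separated on a Lymphoprep gradient, washed, and kept overnight in RPMI-1640 with 10% FBS. Nonadherent cells were resuspended at 5 × 10^5 cells/mL without PHA (resting) and exposed to graded compound for 72 h. Viability was read by MTT. IC50 is given as mean ± SEM from three separate experiments.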

The nature of series [2]: Cytotoxicity for PHA-stimulated peripheral blood lymphocytes. The note with it: human, PHA-stimulated (proliferating) peripheral blood lymphocytes. Format: cell-based. Put shortly:
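PBLs from healthy donors were isolated on a Lymphoprep gradient, washed, and rested overnight at 1.0 × 10^6 cells/mL in RPMI-1640 with 10% FBS. Nonadherent cells were reseeded at 5 × 10^5 cells/mL in growth medium containing 2.5 μg/mL PHA. Graded compound was added and viability read by MTT after 72 h. IC50 is given as mean ± SEM of three separate experiments.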

The subject of series [3] is panel of seven human cancer cell lines. Kind of series: Antiproliferative activity across the panel of seven human cancer cell lines. It is filed as cell-based. The note with it: read-out: IC50 values across the cell line panel. Put shortly: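 Jurkat, SEM and HL-60 cells were grown in RPMI-1640; MCF-7, A549, HeLa and HT-29 cells in DMEM; both with 10% FBS plus penicillin/streptomycin. 8 × 10^3 cells/well were held 18 h at 37 °C, 5% CO2, then given fresh medium with graded compound (DMSO ≤0.25%) for 72 h. Viability was read by MTT. […] Mean ± SE, ≥3 independent experiments.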

Series [4] relates to BNL 1ME A.7R.1 allografts. Kind of series: Syngeneic hepatocellular carcinoma allograft model. The following applies: 5 mg/kg ip daily for seven days. Format: in vivo, Balb/c mice. In short, it runs like this:
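Male Balb/c mice, 8 weeks old, received 10^7 syngeneic hepatocarcinoma cells in 200 μL sterile PBS subcutaneously in the dorsal region. At ~100 mm3, fifteen mice were randomised into three groups of five. Groups got vehicle (0.9% NaCl, 5% PEG 400, 0.5% Tween 80), test compound, or reference, each at 5 mg/kg ip daily for 7 days. Body weight was tracked as mean ± SEM; two-sided Student's t test.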

For series [5], the system named is Jurkat, HT-29, and HeLa cells. Kind of series: Cell cycle analysis by flow cytometry. Format: cell-based, human. The following applies: for lowest concentration giving a rise in G2/M cells: 24 h treatment. Put shortly:
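Cells were treated for 24 h with graded compound concentrations (HeLa: 5 × 10^5 exponentially growing cells). They were collected, fixed in ice-cold 70% ethanol, and treated with lysis buffer containing RNase A and 0.1% Triton X-100. After PI staining, DNA content was read by flow cytometry. Cell-cycle phase percentages came from DNA histogram analysis.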
Background: In flow cytometry, cells or beads pass a laser one at a time.

Series [6] deals with HeLa cells. Kind of series: Annexin-V/PI apoptosis assay. It is filed as cell-based, human. The following applies: 24 or 48 h, concentration- and time-dependent.
Series [7] has as its system HeLa cells. Kind of series: Mitochondrial membrane potential. The following applies: JC-1, 24 or 48 h. Format: cell-based, human. Put shortly: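 HeLa cells exposed to the test compound at the stated concentrations for 24 or 48 h, with DMSO at no more than 0.25%, then stained with the lipophilic cationic dye JC-1 to monitor mitochondrial membrane potential. Values are the mean ± SEM of three independent experiments.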

In series [8] the test system is HeLa cells. Kind of series: ROS production. The note with it: HE or H2-DCFDA, 24 or 48 h. Format: cell-based, human. Put shortly: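 After 24 or 48 h exposure to the test compound (DMSO at most 0.25%), cells were stained with hydroethidine (HE) or H2-DCFDA and ROS were read by flow cytometry. Results are the mean ± SEM from three independent experiments.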
Series [9] deals with HeLa cells. The series is described as follows: Western blot analysis of cell cycle and apoptosis proteins. Format: cell-based, human. In short, it runs like this: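 HeLa cells were treated for 24 or 48 h. They were washed twice in ice-cold PBS and lysed on ice for 30 min, and the lysates were cleared at 15000g, 4 °C, 10 min. Protein was measured by BCA, and 20 μg per lane was run on 7.5–15% SDS–PAGE, then blotted to PVDF and blocked overnight at 4 °C. Membranes were probed 2 h at room temperature for cyclin B, p-cdc2 Tyr15, PARP and Xiap, with peroxidase secondary for 60 min and ECL detection. They were stripped and reprobed for β-actin.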
On the technique in general: Immunoblotting shows a protein as a band on a membrane.

Another series deals with A549. The series is described as follows: In vitro cell growth inhibition. It is filed as cell-based. The following applies: Homo sapiens.
The next series deals with A549-T12. The series is described as follows: Cell growth inhibition, drug-resistant cell line study. Format: cell-based, human. The following applies: for IC50: Homo sapiens; for resistance ratio: IC50 A549-T12 / IC50 A549. Put shortly:
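Cells seeded at 8 × 10^3 per well and preincubated 18 h at 37 °C in humidified 5% CO2. Medium then replaced with fresh medium holding test compound at several concentrations (10 mM DMSO stocks; final DMSO ≤0.25%) for 72 h at 37 °C. Viability by MTT. […] Parental A549 grown in DMEM with 10% FBS.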

One may read the IC50 as the concentration needed to halve the response being measured.

With `COC(=O)c1sc2cc(OC)ccc2c1Nc1cc(OC)c(OC)c(OC)c1` [4i, Methyl 6-Methoxy-3-[(3,4,5-trimethoxyphenyl)amino]-1-benzo-[b]thiophene-2-carboxylate], the IC50 at 72 h in series [1] is over 10000 nM. The same compound displayed a half-inhibitory concentration (IC50) at 72 h in series [2] of 2800 ± 1200 nM. In addition, the IC50 in [3] is 0.28 to 10 nM. For the same compound, the “body weight change during treatment” value in series [4] is on record as “only a small decrease in body weight”. Besides, in series [5] (24 h, at higher concentrations), the “cells arrested in G2/M” value was “more than 80%”. The “lowest concentration giving a rise in G2/M cells” value in series [5] is given as 20 nM. For the same compound, in the series with HeLa cells [6], the “annexin-V-positive cells vs control” value was “accumulation of annexin-V-positive cells”. Also, the “proportion of cells with depolarized mitochondria” value in the series on HeLa cells [7] is “time- and concentration-dependent increase”. Besides, the “ROS production vs control cells” value with HeLa cells [8] was “induced the production of significant amounts of ROS”. Further, in the series on HeLa cells [9] (10 or 100 nM, 24 or 48 h), the “cyclin B expression” value is “no significant variations” and the “expression of phosphorylated cdc2 (Tyr15)” value is “dramatic decrease”. Besides, in the series with HeLa cells [9] (24 h), the “concentration at which PARP cleavage was detectable” value stood at 10 nM. In addition, in the series with HeLa cells [9] (24 h, even at 10 nM), the Xiap expression entry is given as “almost eliminated”. Besides, in the series with HeLa cells [9] (Western blot, HeLa), the caspase activation result is “induced proteolytic cleavage of caspase-9 and caspase-3”.
Compound `COC(=O)c1sc2ncccc2c1Nc1cc(OC)c(OC)c(OC)c1` [4l, Methyl 3-[(3,4,5-Trimethoxyphenyl)amino]thieno[2,3-b]pyridine-2-carboxylate] returned a half-inhibitory concentration (IC50) in the series on A549 of 8.5 ± 1.9 nM. For the same compound, in the series on A549-T12, inhibition was half-maximal at 12.6 ± 2.9 nM (IC50) and the resistance ratio is recorded as 1.5.
The matching figures for `CCOC(=O)c1sc2ncccc2c1Nc1cc(OC)c(OC)c(OC)c1` [4m, Ethyl 3-[(3,4,5-Trimethoxyphenyl)amino]thieno[2,3-b]pyridine-2-carboxylate]: 16.2 ± 4.4 nM, 19.5 ± 2.3 nM and 1.2.
`COC(=O)c1sc2nc(C)ccc2c1Nc1cc(OC)c(OC)c(OC)c1` [4n, Methyl 6-Methyl-3-[(3,4,5-trimethoxyphenyl)amino]thieno[2,3-b]pyridine-2-carboxylate]: the concentration for half-maximal inhibition (IC50) at 72 h in [1] is over 10000 nM. In addition, the “lowest concentration giving a rise in G2/M cells” value in series [5] amounted to 20 nM. Besides, the “annexin-V-positive cells vs control” value with HeLa cells [6] was “accumulation of annexin-V-positive cells”. In the series on HeLa cells [7], the “proportion of cells with depolarized mitochondria” value is “time- and concentration-dependent increase”. Besides, the “ROS production vs control cells” value in the series with HeLa cells [8] is on record as “induced the production of significant amounts of ROS”.
